Data taken from ChEMBL document CHEMBL1128217, “Synthesis, structure-affinity relationships, and biological activities of ligands binding to retinoic acid receptor subtypes” (J Med Chem, 1995).

Key:
F9 [1] = assay: In vitro promotion of plasminogen activator secretion from F9 (murine teratocarcinoma) cells.; assay type: functional, cell-based; conditions: Mus musculus
In short: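 F9 murine teratocarcinoma cells grown in DMEM with 15% fetal bovine serum, exposed 3 days to a range of retinoid concentrations. Differentiation quantified by plasminogen activator secretion; AC50 (concentration giving half-maximal secretion) obtained by nonlinear regression.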

[2] = molecular target: T1, Retinoic acid receptor beta (Homo sapiens, UniProt P10826); assay: Binding affinity to retinoic acid receptor beta using [3H]CD 367 as radioligand
T1 sequence (P10826 whole entry): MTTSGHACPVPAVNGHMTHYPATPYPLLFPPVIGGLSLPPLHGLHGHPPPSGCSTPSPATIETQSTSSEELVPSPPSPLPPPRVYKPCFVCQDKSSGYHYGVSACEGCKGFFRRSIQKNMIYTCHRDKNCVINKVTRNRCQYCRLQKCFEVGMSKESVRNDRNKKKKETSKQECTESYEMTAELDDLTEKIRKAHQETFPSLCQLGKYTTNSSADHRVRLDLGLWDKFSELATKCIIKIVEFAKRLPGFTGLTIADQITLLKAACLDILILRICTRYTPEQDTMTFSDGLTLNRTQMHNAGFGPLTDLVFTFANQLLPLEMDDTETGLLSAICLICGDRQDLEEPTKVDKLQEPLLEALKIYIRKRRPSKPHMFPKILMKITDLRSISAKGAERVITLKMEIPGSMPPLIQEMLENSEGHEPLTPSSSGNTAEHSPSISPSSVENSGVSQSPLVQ

[3] = molecular target: T2, Retinoic acid receptor alpha (Homo sapiens, UniProt P10276); assay: Binding affinity to retinoic acid receptor alpha using [3H]CD 367 as radioligand
T2 sequence (P10276 whole entry): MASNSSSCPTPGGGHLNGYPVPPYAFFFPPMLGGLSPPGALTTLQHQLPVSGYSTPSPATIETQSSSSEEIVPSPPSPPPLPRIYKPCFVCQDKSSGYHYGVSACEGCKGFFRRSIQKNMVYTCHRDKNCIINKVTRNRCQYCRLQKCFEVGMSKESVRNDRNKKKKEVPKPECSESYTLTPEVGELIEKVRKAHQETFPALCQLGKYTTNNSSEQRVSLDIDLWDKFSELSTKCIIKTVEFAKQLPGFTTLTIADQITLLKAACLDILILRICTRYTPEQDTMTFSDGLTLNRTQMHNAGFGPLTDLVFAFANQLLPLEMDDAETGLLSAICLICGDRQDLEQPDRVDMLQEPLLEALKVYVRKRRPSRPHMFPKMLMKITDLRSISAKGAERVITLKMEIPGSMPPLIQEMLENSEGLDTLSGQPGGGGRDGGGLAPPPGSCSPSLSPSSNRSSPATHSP

[4] = molecular target: T3, Retinoic acid receptor gamma (Homo sapiens, UniProt P13631); assay: Binding affinity to retinoic acid receptor (RAR) gamma using [3H]CD 367 as radioligand
T3 sequence (P13631 whole entry): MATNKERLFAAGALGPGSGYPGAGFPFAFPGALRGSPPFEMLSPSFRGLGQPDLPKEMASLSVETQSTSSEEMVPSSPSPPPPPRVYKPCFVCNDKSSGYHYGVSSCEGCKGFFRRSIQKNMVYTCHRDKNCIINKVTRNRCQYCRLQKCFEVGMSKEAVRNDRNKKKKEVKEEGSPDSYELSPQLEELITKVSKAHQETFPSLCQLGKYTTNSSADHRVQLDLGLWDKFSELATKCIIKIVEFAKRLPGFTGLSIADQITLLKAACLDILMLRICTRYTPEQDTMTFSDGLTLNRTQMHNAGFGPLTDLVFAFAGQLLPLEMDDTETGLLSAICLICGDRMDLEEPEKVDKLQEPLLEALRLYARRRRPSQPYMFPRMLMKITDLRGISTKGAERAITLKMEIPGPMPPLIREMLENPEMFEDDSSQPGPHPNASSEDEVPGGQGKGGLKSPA

F9 [5] = assay: Compound was evaluated for its inhibitory activity against F9 murine teratocarcinoma cell differentiation; NA=not active; assay type: functional, cell-based, Mus musculus
F9 [6] = assay: Compound was evaluated for its inhibitory activity against F9 murine teratocarcinoma cell differentiation; assay type: functional, cell-based; conditions: Mus musculus
F9 [7] = assay: Compound was evaluated for its inhibitory activity against F9 murine teratocarcinoma cell differentiation;NA=not active; assay type: functional, cell-based, Mus musculus

Ki [2] [nM] | Ki [3] [nM] | Ki [4] [nM] | Compound | AC50 (F9 [1]) [nM] | AC50 (F9 [5]) | IC50 (F9 [6]) [nM] | AC50 (F9 [7]) | IC50 (F9 [7])
34 | 1100 | – | COc1ccc(-c2ccc3cc(C(=O)O)ccc3c2)cc1C12CC3CC(CC(C3)C1)C2 | 37 | – | – | – | –
> 10000 | > 10000 | > 10000 | O=C(O)c1ccc2cc(-c3ccc(C(=O)O)c(C45CC6CC(CC(C6)C4)C5)c3)ccc2c1 | 2000 | – | – | – | –
36 | 6500 | 426 | COc1ccc(-c2ccc3cc(C(=O)O)ccc3c2)cc1C(C)(C)C | 200 | – | – | – | –
105 | 460 | 95 | COc1ccc(/C(C)=C/c2ccc(C(=O)O)cc2)cc1C12CC3CC(CC(C3)C1)C2 | 100 | – | – | – | –
158 | > 10000 | 34 | O=C(O)c1ccc2cc(-c3ccc(CC(O)CO)c(C45CC6CC(CC(C6)C4)C5)c3)ccc2c1 (centres undefined) | 100 | – | – | – | –
70 | 610 | 20 | O=C(O)c1ccc(/C=C/c2ccc(O)c(C34CC5CC(CC(C5)C3)C4)c2)cc1 | 1 | – | – | – | –
89 | 5000 | 151 | O=C(O)c1ccc2cc(-c3ccc(OCC(O)CO)c(C45CC6CC(CC(C6)C4)C5)c3)ccc2c1 (centres undefined) | 83 | – | – | – | –
660 | > 10000 | 121 | CC1(c2cc(-c3ccc4cc(C(=O)O)ccc4c3)ccc2O)CCCCC1 | 175 | – | – | – | –
> 10000 | > 10000 | > 10000 | CCCCCCOc1ccc(-c2ccc3cc(C(=O)O)ccc3c2)cc1C12CC3CC(CC(C3)C1)C2 | – | Not Active | – | – | –
– | – | – | C/C(=C\c1ccc(C(=O)O)cc1)c1ccc2c(c1)C(C)(C)CCC2(C)C | 0.78 | – | – | – | –
210 | 8500 | 860 | CC1(C)CCOc2ccc(-c3ccc4cc(C(=O)O)ccc4c3)cc21 | 300 | – | – | – | –
90 | 1060 | 27 | C/C(=C\c1ccc(C(=O)O)cc1)c1ccc(O)c(C2(C)CCCCC2)c1 | 300 | – | – | – | –
26 | 1120 | 160 | COc1ccc(-c2ccc3cc(C(=O)O)ccc3c2)cc1C1(C)CCCCC1 | 150 | – | – | – | –
105 | 834 | 85 | C/C(=C\c1ccc(C(=O)O)cc1)c1ccc(O)c(C(C)(C)C)c1 | – | – | 700 | Not Active | –
17 | 420 | 29 | COc1ccc(/C(C)=C/c2ccc(C(=O)O)cc2)cc1C1(C)CCCCC1 | 30 | – | – | – | –
288 | > 10000 | 153 | O=C(O)c1ccc2cc(-c3ccc(C(O)CO)c(C45CC6CC(CC(C6)C4)C5)c3)ccc2c1 (centres undefined) | 73 | – | – | – | –
21 | 695 | 72 | O=C(O)c1ccc2cc(-c3ccc(CCCO)c(C45CC6CC(CC(C6)C4)C5)c3)ccc2c1 | 7.5 | – | – | – | –
3 | 5.3 | 2 | CC1(C)CCC(C)(C)c2cc3cc(-c4ccc(C(=O)O)cc4)ccc3cc21 | 0.46 | – | – | – | –
1240 | 1140 | 53 | C/C(=C\c1ccc(C(=O)O)cc1)c1ccc(O)c(C23CC4CC(CC(C4)C2)C3)c1 | 66 | – | – | – | –
156 | > 10000 | 386 | O=C(O)c1ccc2cc(-c3ccc(CO)c(C45CC6CC(CC(C6)C4)C5)c3)ccc2c1 | 460 | – | – | – | –
3550 | > 10000 | 200 | CC(C)(C)c1cc(-c2ccc3cc(C(=O)O)ccc3c2)ccc1O | – | – | – | Not Active | Not Active
12 | 130 | 13 | COc1ccc(/C(C)=C/c2ccc(C(=O)O)cc2)cc1C(C)(C)C | 30 | – | – | – | –
2480 | 6500 | – | O=C(O)c1ccc2cc(-c3ccc(O)c(C45CC6CC(CC(C6)C4)C5)c3)ccc2c1 [O-DEMETHYLATED ADAPALENE] | 33 | – | – | – | –
– | – | – | CC1=C(/C=C/C(C)=C/C=C/C(C)=C/C(=O)O)C(C)(C)CCC1 [TRETINOIN] | 200 | – | – | – | –

Compound | Ki [2] [nM] | Ki [3] [nM] | Ki [4] [nM] | AC50 (F9 [1]) [nM] | AC50 (F9 [5]) | IC50 (F9 [6]) [nM] | AC50 (F9 [7]) | IC50 (F9 [7])
CC1(C)CCC(C)(C)c2cc(-c3ccc4cc(C(=O)O)ccc4c3)ccc21 | 13 | 580 | 40 | 15 | – | – | – | –
